ChEMBL document CHEMBL1687798, “In vitro mitochondrial toxicity of metacavir, a new nucleoside reverse transcriptase inhibitor for treatment of hepatitis B virus” (Antimicrob Agents Chemother, 2010)

Key:
Format in all cases: cell-based
[1] = tested on: HepG2; assay: Cytotoxicity against human HepG2 cells assessed as reduction in viable cells upto 250 uM after 15 days by trypan blue dye exclusion assay relative to control; conditions: hepg2, 360 h
Summary of the method: (§1)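 HepG2 cells seeded at 5 × 10⁵/ml in MEM with 10% FBS and 1 mM pyruvate. Exposed for 6, 9 and 15 days, with medium and drug renewed every 3 days. Viable cells counted by trypan blue exclusion on a hemocytometer and expressed as percent of 0.1% DMSO control; three independent experiments.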

[2] = tested on: HepG2; assay: Cytotoxicity against human HepG2 cells assessed as lipid droplet formation at 250 uM after 15 days by electron microscopy relative to control; conditions: hepg2, 360 h
Summary of the method: (§2)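 HepG2 cells exposed 15 days, then fixed in 2.5% glutaraldehyde 1 h, postfixed in 1% osmium tetroxide 1 h, dehydrated through graded ethanol and propylene oxide, Epon-embedded, sectioned, and stained with uranyl acetate and lead citrate. Examined by transmission EM; >10 fields per treatment at low or high magnification; three independent experiments. DMSO 0.1% vehicle control.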

[3] = tested on: HepG2; assay: Cytotoxicity against human HepG2 cells assessed as mitochondrial swelling at 250 uM after 15 days by electron microscopy relative to control; conditions: hepg2, 360 h; summary of the method: as §2
[4] = tested on: HepG2; assay: Cytotoxicity against human HepG2 cells assessed as inhibition of mitochondrial respiratory chain complex II activity at 250 uM after 15 days relative to control; conditions: hepg2, 360 h
[5] = tested on: HepG2; assay: Cytotoxicity against human HepG2 cells assessed as increase in extracellular lactate secretion at 10 to 250 uM after 15 days relative to control; conditions: hepg2, 360 h
Summary of the method: (§3)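 Extracellular lactate in HepG2 culture medium measured with a lactic acid kit after 15 days of exposure. Medium and drug renewed every 3 days. Expressed as mg lactic acid per 10⁶ cells, then as percent of 0.1% DMSO vehicle control. n = 3.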

[6] = tested on: HepG2; assay: Cytotoxicity against human HepG2 cells assessed as reduction in mitochondrial DNA content at 10 uM after 15 days by RT-PCR method relative to control; set-up: scale not given: the % may be the effect or the level left; conditions: hepg2, 360 h
Summary of the method: (§4)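 Total DNA extracted from HepG2 cells after 15-day exposure. Cells reseeded every 5 days; compounds added from 1,000× DMSO stocks, final DMSO 0.1%. Cytochrome b and actin copies measured by TaqMan real-time PCR against plasmid standard curves, 45 cycles. mtDNA/nDNA ratio expressed as percent of DMSO control; three independent experiments.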

[7] = tested on: HepG2; assay: Cytotoxicity against human HepG2 cells assessed as reduction in mitochondrial DNA content at 50 uM after 15 days by RT-PCR method relative to control; set-up: scale not given: the % may be the effect or the level left; conditions: hepg2, 360 h; summary of the method: as §4
[8] = tested on: HepG2; assay: Cytotoxicity against human HepG2 cells assessed as reduction in mitochondrial DNA content at 250 uM after 15 days by RT-PCR method relative to control; set-up: scale not given: the % may be the effect or the level left; conditions: hepg2, 360 h; summary of the method: as §4
[9] = tested on: HepG2; assay: Cytotoxicity against human HepG2 cells assessed as inhibition of mitochondrial respiratory chain complex I activity at 250 uM after 15 days relative to control; conditions: hepg2, 360 h
[10] = tested on: HepG2; assay: Cytotoxicity against human HepG2 cells assessed as inhibition of mitochondrial respiratory chain complex I activity at 10 uM after 15 days relative to control; conditions: hepg2, 360 h
[11] = tested on: HepG2; assay: Cytotoxicity against human HepG2 cells assessed as inhibition of mitochondrial respiratory chain complex II activity at 10 uM after 15 days relative to control; conditions: hepg2, 360 h
[12] = tested on: HepG2; assay: Cytotoxicity against human HepG2 cells assessed as inhibition of mitochondrial respiratory chain complex III activity at 10 uM after 15 days relative to control; conditions: hepg2, 360 h
[13] = tested on: HepG2; assay: Cytotoxicity against human HepG2 cells assessed as inhibition of mitochondrial respiratory chain complex IV activity at 10 uM after 15 days relative to control; conditions: hepg2, 360 h
[14] = tested on: HepG2; assay: Cytotoxicity against human HepG2 cells assessed as inhibition of mitochondrial respiratory chain complex I activity at 50 uM after 15 days relative to control; conditions: hepg2, 360 h
[15] = tested on: HepG2; assay: Cytotoxicity against human HepG2 cells assessed as inhibition of mitochondrial respiratory chain complex II activity at 50 uM after 15 days relative to control; conditions: hepg2, 360 h
[16] = tested on: HepG2; assay: Cytotoxicity against human HepG2 cells assessed as inhibition of mitochondrial respiratory chain complex III activity at 50 uM after 15 days relative to control; conditions: hepg2, 360 h
[17] = tested on: HepG2; assay: Cytotoxicity against human HepG2 cells assessed as inhibition of mitochondrial respiratory chain complex IV activity at 50 uM after 15 days relative to control; conditions: hepg2, 360 h
[18] = tested on: HepG2; assay: Cytotoxicity against human HepG2 cells assessed as inhibition of mitochondrial respiratory chain complex III activity at 250 uM after 15 days relative to control; conditions: hepg2, 360 h
[19] = tested on: HepG2; assay: Cytotoxicity against human HepG2 cells assessed as inhibition of mitochondrial respiratory chain complex IV activity at 250 uM after 15 days relative to control; conditions: hepg2, 360 h
[20] = tested on: HepG2; assay: Cytotoxicity against human HepG2 cells assessed as inhibition of mitochondrial respiratory chain complex I activity after 15 days relative to control; conditions: hepg2, 360 h
[21] = tested on: HepG2; assay: Cytotoxicity against human HepG2 cells assessed as inhibition of mitochondrial respiratory chain complex II activity after 15 days relative to control; conditions: hepg2, 360 h
[22] = tested on: HepG2; assay: Cytotoxicity against human HepG2 cells assessed as inhibition of mitochondrial respiratory chain complex III activity after 15 days relative to control; conditions: hepg2, 360 h
[23] = tested on: HepG2; assay: Cytotoxicity against human HepG2 cells assessed as inhibition of mitochondrial respiratory chain complex IV activity after 15 days relative to control; conditions: hepg2, 360 h
[24] = tested on: HepG2; assay: Cytotoxicity against human HepG2 cells assessed as reduction in viable cells at 10 uM after 15 days by trypan blue dye exclusion assay relative to control; conditions: hepg2, 360 h; summary of the method: as §1
[25] = tested on: HepG2; assay: Cytotoxicity against human HepG2 cells assessed as disrupted mitochondrial cristae at 10 uM after 15 days by electron microscopy relative to control; conditions: hepg2, 360 h; summary of the method: as §2
[26] = tested on: HepG2; assay: Cytotoxicity against human HepG2 cells assessed as mitochondrial swelling at 10 uM after 15 days by electron microscopy relative to control; conditions: hepg2, 360 h; summary of the method: as §2
[27] = tested on: HepG2; assay: Cytotoxicity against human HepG2 cells assessed as increase in extracellular lactate secretion at 10 uM after 15 days relative to control; conditions: hepg2, 360 h; summary of the method: as §3
[28] = tested on: HepG2; assay: Cytotoxicity against human HepG2 cells assessed as reduction in viable cells at 50 uM after 15 days by trypan blue dye exclusion assay relative to control; conditions: hepg2, 360 h; summary of the method: as §1
[29] = tested on: HepG2; assay: Cytotoxicity against human HepG2 cells assessed as reduction in viable cells at 50 uM after 6 days by trypan blue dye exclusion assay relative to control; conditions: hepg2, 144 h; summary of the method: as §1
[30] = tested on: HepG2; assay: Cytotoxicity against human HepG2 cells assessed as slight increase in mitochondrial size at 50 uM after 15 days by electron microscopy relative to control; conditions: hepg2, 360 h; summary of the method: as §2
[31] = tested on: HepG2; assay: Cytotoxicity against human HepG2 cells assessed as increase in extracellular lactate secretion at 50 uM after 15 days relative to control; conditions: hepg2, 360 h; summary of the method: as §3

COc1nc(N)nc2c1ncn2[C@H]1CC[C@@H](CO)O1 [METACAVIR]
Activity [1]: Non-toxic | Activity [2]: Toxic | Activity [3]: Toxic | Activity [4]: Toxic | Activity [5]: Non-toxic | Activity [6]: Non-toxic | Activity [7]: 80% | Activity [8]: 60% | Activity [9]: Toxic | Activity [10]: Non-toxic | Activity [11]: Non-toxic | Activity [12]: Non-toxic | Activity [13]: Non-toxic | Activity [14]: Toxic | Activity [15]: Non-toxic | Activity [16]: Toxic | Activity [17]: Toxic | Activity [18]: Toxic | Activity [19]: Toxic | Activity [20]: Dose-dependent effect | Activity [21]: Dose-dependent effect | Activity [22]: Dose-dependent effect | Activity [23]: Dose-dependent effect

Nc1ccn([C@H]2CC[C@@H](CO)O2)c(=O)n1 [ZALCITABINE]
Activity [24]: < 30% | Activity [25]: Toxic | Activity [26]: Toxic | Activity [27]: 170% | Activity [6]: 3% | Activity [10]: Toxic | Activity [11]: Toxic | Activity [12]: Toxic | Activity [13]: Toxic

Cc1cn([C@H]2C[C@H](N=[N+]=[N-])[C@@H](CO)O2)c(=O)[nH]c1=O [ZIDOVUDINE]
Activity [28]: 60% | Activity [29]: Toxic | Activity [30]: Toxic | Activity [31]: 300% | Activity [7]: Non-toxic | Activity [14]: Toxic | Activity [15]: Toxic | Activity [16]: Toxic | Activity [17]: Toxic
